Test [1] has as its target T1, G-protein coupled receptor 55 (Homo sapiens, UniProt Q9Y2T6). Briefly: Agonist activity at HA-epitope-tagged variant of GPR55E with serine enhanced C terminus (unknown origin) expressed in human U2OS cells assessed as increase in GFP-tagged beta arrestin2 recruitment after 75 mins by fluorescence assay. It counts as cell-based. Background: Recruitment of arrestin is a read-out of receptor activation apart from second messengers.
Target sequence in this assay (Q9Y2T6 whole entry, looked up): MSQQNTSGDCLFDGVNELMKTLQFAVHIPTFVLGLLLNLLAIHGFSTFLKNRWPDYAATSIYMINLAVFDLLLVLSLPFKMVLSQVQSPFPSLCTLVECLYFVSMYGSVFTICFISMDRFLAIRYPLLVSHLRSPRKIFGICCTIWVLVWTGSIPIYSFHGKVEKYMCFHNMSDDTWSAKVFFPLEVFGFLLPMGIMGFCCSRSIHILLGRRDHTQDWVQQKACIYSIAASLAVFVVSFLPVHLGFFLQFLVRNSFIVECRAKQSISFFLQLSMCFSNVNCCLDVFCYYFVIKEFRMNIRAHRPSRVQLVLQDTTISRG

The next test addresses Cannabinoid receptor 2 (Homo sapiens, UniProt P34972). Kind of test: Agonist activity at human CB2 receptor expressed in U2OS cells assessed as increase in GFP-tagged beta arrestin recruitment after 75 mins by fluorescence assay. Type of test: functional, cell-based.
The target in another test is Cannabinoid receptor 1 (Homo sapiens, UniProt P21554). Briefly: Agonist activity at human brain CB1 receptor expressed in U2OS cells assessed as increase in beta arrestin recruitment after 60 mins by fluorescence assay. It counts as functional, cell-based.
Chain of Cannabinoid receptor 1 (P21554 whole entry, the tested form may be a part): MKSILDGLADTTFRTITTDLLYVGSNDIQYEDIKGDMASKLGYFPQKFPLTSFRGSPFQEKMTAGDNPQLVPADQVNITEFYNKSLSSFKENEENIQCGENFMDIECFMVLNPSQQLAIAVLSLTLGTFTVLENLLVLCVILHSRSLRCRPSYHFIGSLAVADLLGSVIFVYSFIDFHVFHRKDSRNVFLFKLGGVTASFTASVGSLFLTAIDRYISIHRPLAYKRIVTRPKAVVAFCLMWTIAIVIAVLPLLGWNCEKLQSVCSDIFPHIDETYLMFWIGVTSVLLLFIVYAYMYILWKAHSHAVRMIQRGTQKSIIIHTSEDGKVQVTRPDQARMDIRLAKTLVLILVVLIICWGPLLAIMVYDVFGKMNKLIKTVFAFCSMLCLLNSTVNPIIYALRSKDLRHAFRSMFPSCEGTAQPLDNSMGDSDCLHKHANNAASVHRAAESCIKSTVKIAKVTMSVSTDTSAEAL
Test [2] concerns the target T1, G-protein coupled receptor 55. Briefly: Agonist activity at beta-galactosidase enzyme fragment-fused GPR55 (unknown origin) expressed in CHOK1 cells assessed as increase in N-terminal deletion beta-galactosidase mutant-tagged beta arrestin recruitment measured for 1 sec by chemiluminescence based pathhunter assay. It counts as functional, cell-based. The essentials:
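CHO-K1 cells stably co-expressing the receptor–β-gal fragment fusion and the β-arrestin–deletion-mutant fusion, kept in selection medium, passaged up to 10 times. Ligands tested from 0.5 nM to 30 μM. Chemiluminescent substrate signal read at room temperature for 1 s. Vehicle readings subtracted from ligand readings (RLU), and EC50 obtained from these values. LPI served as positive control. Run in triplicate, repeated at least 3 times.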
Target sequence in this assay (Q9Y2T6 whole entry, looked up, stated change not applied): as the sequence (Q9Y2T6 whole entry, looked up) above

Chain of Cannabinoid receptor 2 (P34972 whole entry): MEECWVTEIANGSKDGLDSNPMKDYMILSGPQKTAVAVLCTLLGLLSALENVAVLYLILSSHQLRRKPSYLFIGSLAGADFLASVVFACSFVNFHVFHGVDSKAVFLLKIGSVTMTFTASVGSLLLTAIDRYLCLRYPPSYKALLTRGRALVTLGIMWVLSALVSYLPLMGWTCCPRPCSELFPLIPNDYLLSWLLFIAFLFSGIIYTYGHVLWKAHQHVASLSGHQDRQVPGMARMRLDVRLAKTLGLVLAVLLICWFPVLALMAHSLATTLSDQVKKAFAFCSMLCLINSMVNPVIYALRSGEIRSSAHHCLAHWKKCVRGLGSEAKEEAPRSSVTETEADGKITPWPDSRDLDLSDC

As a reminder, the EC50 is the concentration at which the effect is half-maximal. Turning to `Cc1cccc(N2CCN(C(=O)c3cc(S(=O)(=O)N(C)C)ccc3N3CCCC3)CC2)c1C`, the values for the EC50 (in test [1]; at Cannabinoid receptor 2; on Cannabinoid receptor 1) were 0.26 µM, above 30 µM and above 30 µM, respectively. As for `COc1ccccc1/C=C/C(=O)NC(=S)Nc1ccc(S(=O)(=O)N(C)c2ccccc2)cc1`, the half-maximal effective concentration (EC50) is 0.11 µM in test [1], above 30 µM on Cannabinoid receptor 2 and above 30 µM on Cannabinoid receptor 1.

As for `COc1ccc2cc(C)c3nnc(SCC(=O)Nc4nc(-c5ccc(F)cc5)cs4)n3c2c1`, the concentration for a half-maximal effect (EC50) in test [1] is 0.16 µM; at Cannabinoid receptor 2, above 30 µM; at Cannabinoid receptor 1, above 30 µM. Consider `CN(c1ccccc1)S(=O)(=O)c1ccc(NC(=S)NC(=O)c2ccc3cc(CCO)ccc3c2)cc1`, for which the EC50 in test [2] came to 0.3 µM.

Regarding `COc1ccccc1/C=C/C(=O)NC(=S)Nc1ccc(S(=O)(=O)Nc2onc(C)c2C)cc1`, in test [2], the half-maximal effective concentration (EC50) was above 30 µM. Still for that read-out and setting: as for `COc1ccccc1/C=C/C(=O)NC(=S)Nc1ccc(S(=O)(=O)NCC(O)CO)cc1` (stereo not given), the figure is above 30 µM; as for `O=C(NC(=S)Nc1ccc(S(=O)(=O)N(Cc2ccc(O)cc2)c2ccccc2)cc1)c1ccc2cccnc2c1`, 0.5 µM.

Regarding `COc1ccccc1/C=C/C(=O)NC(=S)Nc1ccc(S(=O)(=O)Nc2ccccc2)cc1`, the concentration giving a half-maximal response (EC50) in test [2] turned out to be 0.6 µM. For `COc1ccccc1/C=C/C(=O)NC(=S)Nc1ccc(S(=O)(=O)N(Cc2ccc(O)cc2)c2ccccc2)cc1`, the EC50 in test [2] stood at 0.5 µM. Same read-out and setting: as for `O=C(NC(=S)Nc1ccc(S(=O)(=O)N(Cc2ccncc2)c2ccccc2)cc1)c1ccc2cccnc2c1`, the figure is 0.9 µM; as for `COc1ccccc1/C=C/C(=O)NC(=S)Nc1ccc(S(=O)(=O)N(Cc2ccccc2O)c2ccccc2)cc1`, 2 µM; as for `O=C(NC(=S)Nc1ccc(S(=O)(=O)N(CCO)c2ccccc2)cc1)c1ccc2cc(CCO)ccc2c1`, 20 µM.

Consider `O=C(NC(=S)Nc1ccc(S(=O)(=O)N(Cc2ccc(CO)o2)c2ccccc2)cc1)c1ccc2cc(CCO)ccc2c1`, for which, in test [2], the 50% effective concentration (EC50) was 6 µM. Regarding `CN(c1ccccc1)S(=O)(=O)c1ccc(NC(=S)NC(=O)c2ccc3cc(CO)ccc3c2)cc1`, the 50% effective concentration (EC50) in test [2] was 4 µM.

Regarding `O=C(NC(=S)Nc1ccc(S(=O)(=O)N(Cc2ccc(CO)o2)c2ccccc2)cc1)c1ccc2cccnc2c1`, the half-maximal effective concentration (EC50) in test [2] is 0.6 µM. In the case of `COc1ccccc1/C=C/C(=O)NC(=S)Nc1ccc(S(=O)(=O)N(C)c2ccncc2)cc1`, the EC50 in test [2] is 0.5 µM. In the case of `CN(c1ccccc1)S(=O)(=O)c1ccc(NC(=S)NC(=O)c2cnc3ccccc3c2)cc1`, the half-maximal effective concentration (EC50) in test [2] is above 30 µM. On the same count and under the same terms, as for `COc1ccccc1/C=C/C(=O)NC(=S)Nc1ccc(S(=O)(=O)NCCO)cc1`, the figure is above 30 µM; as for `COc1ccccc1/C=C/C(=O)NC(=S)Nc1ccc(S(=O)(=O)N(CCO)c2ccccc2)cc1`, 0.7 µM; as for `COc1ccccc1/C=C/C(=O)NC(=S)Nc1ccc(S(=O)(=O)N(Cc2cccc(O)c2)c2ccccc2)cc1`, 2 µM.

Regarding `O=C(NC(=S)Nc1ccc(S(=O)(=O)N(CCO)c2ccccc2)cc1)c1ccc2cccnc2c1`, the 50% effective concentration (EC50) in test [2] came to 0.2 µM. Still for that read-out and setting: the value for `CN(c1ccccc1)S(=O)(=O)c1ccc(NC(=S)NC(=O)c2ccc3cccnc3c2)cc1` was 1 µM. On to `COc1ccccc1/C=C/C(=O)NC(=S)Nc1ccc(S(=O)(=O)N(Cc2ccncc2)c2ccccc2)cc1`, for which, in test [2], the EC50 turned out to be 0.3 µM. The same measure, in the same setting: the value for `COc1ccccc1/C=C/C(=O)NC(=S)Nc1ccc(S(=O)(=O)N(Cc2ccc(CO)o2)c2ccccc2)cc1` was 0.1 µM.

These data come from ChEMBL document CHEMBL4052732, “Design, synthesis and biological evaluation of GPR55 agonists” (Bioorg Med Chem, 2017).
